The record followed here is ChEMBL document CHEMBL1153946, “Oxadiazole-diarylpyrazole 4-carboxamides as cannabinoid CB1 receptor ligands” (Bioorg Med Chem Lett, 2009).

The structures appear in SMILES notation.

One experiment deals with Cannabinoid receptor 1 (Rattus norvegicus, UniProt P20272). The experiment can be described thus: Displacement of [3H]CP-55940 from cannabinoid CB1 receptor in Sprague-Dawley rat cerebellar membrane by liquid scintillation spectrometry. Further details: species or system Cerebellum. The method, boiled down:
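Membranes from cerebella of male Sprague-Dawley rats (200–300 g), homogenized in TME (50 mM Tris-HCl, 1 mM EDTA, 3 mM MgCl₂, pH 7.4), spun 48,000g 30 min at 4 °C, resuspended, stored at −70 °C. Incubated 1 h at 30 °C with radioligand in TME plus 0.5% fatty-acid-free BSA. Filtered on PEI-soaked GF/B and washed; IC50 by nonlinear regression.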

The test system of the next experiment is CHO-K1. The experiment can be described thus: Selectivity ratio of IC50 for human recombinant cannabinoid CB2 receptor expressed in CHOK1 cells to IC50 for cannabinoid CB1 receptor in Sprague-Dawley rat cerebellar membrane.
For the next experiment, the target named is Cannabinoid receptor 2 (Homo sapiens, UniProt P34972). The experiment is described as follows: Displacement of [3H]WIN-55212-2 from human recombinant cannabinoid CB2 receptor expressed in CHOK1 cells by liquid scintillation spectrometry. The class given is cell-based, CHO-K1. The method in brief:
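CHO K-1 cells transfected with human CB2; membranes prepared as for brain tissue. Competition with 3 nM [3H]WIN55,212-2 in TME buffer (pH 7.4) with 0.5% fatty-acid-free BSA, 1 h at 30 °C. Filtered on 0.1% PEI-soaked GF/B, washed five times with ice-cold buffer plus 0.1% BSA, and counted by scintillation. IC50 by nonlinear regression.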

Cannabinoid receptor 1, sequence (P20272 whole entry): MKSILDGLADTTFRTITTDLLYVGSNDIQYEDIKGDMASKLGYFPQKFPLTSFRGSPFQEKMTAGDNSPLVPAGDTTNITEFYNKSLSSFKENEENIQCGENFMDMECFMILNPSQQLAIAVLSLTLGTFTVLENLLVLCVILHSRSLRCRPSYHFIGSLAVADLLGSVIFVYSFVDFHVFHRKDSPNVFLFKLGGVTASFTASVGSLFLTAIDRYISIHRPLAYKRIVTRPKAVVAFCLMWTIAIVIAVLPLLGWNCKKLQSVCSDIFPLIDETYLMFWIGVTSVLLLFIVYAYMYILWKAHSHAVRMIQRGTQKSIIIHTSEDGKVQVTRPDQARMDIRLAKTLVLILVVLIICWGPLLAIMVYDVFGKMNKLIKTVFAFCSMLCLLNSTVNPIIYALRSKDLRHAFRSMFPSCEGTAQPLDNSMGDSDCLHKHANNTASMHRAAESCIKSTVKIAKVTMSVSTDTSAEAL
Cannabinoid receptor 2, sequence (P34972 whole entry): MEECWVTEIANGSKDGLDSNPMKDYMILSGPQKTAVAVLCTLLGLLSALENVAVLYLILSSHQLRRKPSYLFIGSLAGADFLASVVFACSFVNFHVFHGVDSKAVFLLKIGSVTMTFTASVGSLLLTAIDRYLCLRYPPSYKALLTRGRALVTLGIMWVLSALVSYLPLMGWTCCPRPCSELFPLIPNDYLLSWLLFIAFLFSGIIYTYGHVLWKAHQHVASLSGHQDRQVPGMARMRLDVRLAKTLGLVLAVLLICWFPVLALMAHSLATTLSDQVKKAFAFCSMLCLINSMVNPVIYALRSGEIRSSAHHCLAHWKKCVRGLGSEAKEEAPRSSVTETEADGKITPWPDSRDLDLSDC

As usually defined, the IC50 is the midpoint of a concentration-inhibition curve. The compound `CC(C)(C)c1nnc(-c2nn(-c3ccc(Cl)cc3Cl)c(-c3ccc(Cl)cc3)c2C(=O)NN2CCCCC2)o1` displayed an IC50 at Cannabinoid receptor 1 of 17.2 nM.

For `CC(C)(C)c1nnc(-c2nn(-c3ccc(Cl)cc3Cl)c(-c3ccc(Cl)cc3)c2C(=O)Nc2ccccc2)o1`, the Ratio IC50 with CHO-K1 was 445. Also, the half-maximal inhibitory concentration (IC50) was found to be 738 nM on Cannabinoid receptor 2 and 1.66 nM on Cannabinoid receptor 1.

As to `CCN(C)C(=O)c1c(-c2nnc(C(C)(C)C)o2)nn(-c2ccc(Cl)cc2Cl)c1-c1ccc(Cl)cc1`, the IC50 on Cannabinoid receptor 1 was determined as 11.5 nM.

With `CC(C)(C)c1nnc(-c2nn(-c3ccc(Cl)cc3Cl)c(-c3ccc(Cl)cc3)c2C(=O)NC2CC2)o1`, the IC50 at Cannabinoid receptor 1 amounted to 3.27 nM.

Compound `CCN(CC)C(=O)c1c(-c2nnc(C(C)(C)C)o2)nn(-c2ccc(Cl)cc2Cl)c1-c1ccc(Cl)cc1` returned an IC50 on Cannabinoid receptor 1 of 62.1 nM.

`CC(C)(C)c1nnc(-c2nn(-c3ccc(Cl)cc3Cl)c(-c3ccc(Cl)cc3)c2C(=O)Nc2ccccn2)o1`: in the experiment on CHO-K1, the Ratio IC50 turned out to be 433. Also, the results for the concentration for half-maximal inhibition (IC50) on Cannabinoid receptor 2 and at Cannabinoid receptor 1 were 636 nM and 1.47 nM, respectively.

On to `CC(C)(C)c1nnc(-c2nn(-c3ccc(Cl)cc3Cl)c(-c3ccc(Br)cc3)c2C(=O)Nc2ccccc2)o1`, for which the Ratio IC50 with CHO-K1 came to 286. The IC50 on Cannabinoid receptor 2 came to 386 nM; on Cannabinoid receptor 1, 1.35 nM.

In turn, `CC(C)(C)c1nnc(-c2nn(-c3ccc(Cl)cc3Cl)c(-c3ccc(Cl)cc3)c2C(=O)N2CCCC2)o1` displayed a half-inhibitory concentration (IC50) at Cannabinoid receptor 1 of 93.4 nM.

On Cannabinoid receptor 1, `CCCNC(=O)c1c(-c2nnc(C(C)(C)C)o2)nn(-c2ccc(Cl)cc2Cl)c1-c1ccc(Cl)cc1` gave an IC50 of 5.72 nM.

`CNC(=O)c1c(-c2nnc(C(C)(C)C)o2)nn(-c2ccc(Cl)cc2Cl)c1-c1ccc(Cl)cc1` displayed an IC50 at Cannabinoid receptor 1 of 18.3 nM.

With `CC(C)(C)c1nnc(-c2nn(-c3ccc(Cl)cc3Cl)c(-c3ccc(Cl)cc3)c2C(=O)NC2CCCC2)o1`, at Cannabinoid receptor 1, the IC50 stood at 7.25 nM.

With `CCCCNC(=O)c1c(-c2nnc(C(C)(C)C)o2)nn(-c2ccc(Cl)cc2Cl)c1-c1ccc(Cl)cc1`, the half-inhibitory concentration (IC50) on Cannabinoid receptor 1 stood at 17.8 nM.

In turn, `CCNC(=O)c1c(-c2nnc(C(C)(C)C)o2)nn(-c2ccc(Cl)cc2Cl)c1-c1ccc(Cl)cc1` yielded a half-maximal inhibitory concentration (IC50) at Cannabinoid receptor 1 of 12.7 nM.

For the compound `CC(C)(C)c1nnc(-c2nn(-c3ccc(Cl)cc3Cl)c(-c3ccc(Br)cc3)c2C(=O)Nc2ccccn2)o1`, the Ratio IC50 with CHO-K1 amounted to 256. Moreover, the values for the IC50 on Cannabinoid receptor 2 and on Cannabinoid receptor 1 were 374 nM and 1.46 nM, respectively.

Compound `CC(C)(C)c1nnc(-c2nn(-c3ccc(Cl)cc3Cl)c(-c3ccc(Cl)cc3)c2C(N)=O)o1` showed an IC50 at Cannabinoid receptor 1 of 23.8 nM.

Consider `O=C(Nc1ccccc1)c1c(-c2nnc(C3(c4ccc(Cl)cc4)CC3)o2)nn(-c2ccc(Cl)cc2Cl)c1-c1ccc(Br)cc1`, for which the Ratio IC50 in the experiment on CHO-K1 is > 5100. Further, the values for the IC50 at Cannabinoid receptor 2 and on Cannabinoid receptor 1 were > 10000 nM and 1.96 nM, respectively.

`CC(C)NC(=O)c1c(-c2nnc(C(C)(C)C)o2)nn(-c2ccc(Cl)cc2Cl)c1-c1ccc(Cl)cc1` showed an IC50 on Cannabinoid receptor 1 of 9.31 nM.

As for `CN(C)C(=O)c1c(-c2nnc(C(C)(C)C)o2)nn(-c2ccc(Cl)cc2Cl)c1-c1ccc(Cl)cc1`, on Cannabinoid receptor 1, the IC50 amounted to 13.4 nM.

The compound `CC(=O)CNC(=O)c1c(-c2nnc(C(C)(C)C)o2)nn(-c2ccc(Cl)cc2Cl)c1-c1ccc(Cl)cc1` yielded an IC50 at Cannabinoid receptor 1 of 3.51 nM.
